Active and inactive are the calls of the source. No cut-off for these calls is given here.
Legend:
[1] = test system: Candida albicans; experiment: Antifungal activity against Candida albicans MTCC 1637 at 30 ug/ml by cup-plate agar diffusion method; format: functional; details: for zone of inhibition at 30 µg/mL: read-out: DIZ
Method in brief: (§1)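 Cup-plate agar diffusion assay against the fungal strains, with amphotericin B as the reference standard.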

[2] = test system: Escherichia coli; experiment: Antibacterial activity against Escherichia coli ATCC 25922 at 500 ug/ml after 24 hrs; format: functional, organism-based
Method in brief: (§2)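 Organisms grown overnight at 37 °C in buffered glucose broth. A loopful (5 mm diameter) was added to buffered glucose broth containing the test compound and incubated at 37 °C for 24 h. Growth was scored against the untreated control as total inhibition, poor, medium or confluent growth.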

[3] = test system: Aspergillus flavus; experiment: Antifungal activity against Aspergillus flavus AIIMS isolate at 30 ug/ml by cup-plate agar diffusion method; format: functional; details: for zone of inhibition at 30 µg/mL: read-out: DIZ; method in brief: as §1
[4] = test system: Bacillus subtilis; experiment: Antibacterial activity against Bacillus subtilis MTCC 121 at 10 ug/ml after 24 hrs; format: functional, organism-based; method in brief: as §2
[5] = test system: Bacillus subtilis; experiment: Antibacterial activity against Bacillus subtilis MTCC 121 after 24 hrs; format: functional
[6] = test system: Escherichia coli; experiment: Antibacterial activity against Escherichia coli ATCC 25922 after 24 hrs; format: functional
[7] = test system: Aspergillus niger; experiment: Antifungal activity against Aspergillus niger AIIMS isolate at 30 ug/ml by cup-plate agar diffusion method; format: functional; details: for zone of inhibition at 30 µg/mL: read-out: DIZ; method in brief: as §1
[8] = test system: Escherichia coli; experiment: Antibacterial activity against Escherichia coli ATCC 25922 at 1 ug/ml after 24 hrs; format: functional, organism-based; method in brief: as §2
[9] = test system: Bacillus subtilis; experiment: Antibacterial activity against Bacillus subtilis MTCC 121 at 500 ug/ml after 24 hrs; format: functional, organism-based; method in brief: as §2
[10] = test system: Bacillus subtilis; experiment: Antibacterial activity against Bacillus subtilis MTCC 121 at 1 ug/ml after 24 hrs; format: functional, organism-based; method in brief: as §2
[11] = test system: Bacillus subtilis; experiment: Antibacterial activity against Bacillus subtilis MTCC 121 at 100 ug/ml after 24 hrs; format: functional, organism-based; method in brief: as §2
[12] = test system: Escherichia coli; experiment: Antibacterial activity against Escherichia coli ATCC 25922 at 200 ug/ml after 24 hrs; format: functional, organism-based; method in brief: as §2
[13] = test system: Escherichia coli; experiment: Antibacterial activity against Escherichia coli ATCC 25922 at 10 ug/ml after 24 hrs; format: functional, organism-based; method in brief: as §2
[14] = test system: Escherichia coli; experiment: Antibacterial activity against Escherichia coli ATCC 25922 at 100 ug/ml after 24 hrs; format: functional, organism-based; method in brief: as §2
[15] = test system: Bacillus subtilis; experiment: Antibacterial activity against Bacillus subtilis MTCC 121 at 200 ug/ml after 24 hrs; format: functional, organism-based; method in brief: as §2

In the case of `Cc1cccc(/C=N/c2nnc(Cn3c(C)nc4ccccc43)s2)c1`, the “diameter of the inhibition zone (DIZ)” value [1] is reported as “inactive”, the inhibition [2] is reported as “inactive” and the “diameter of the inhibition zone (DIZ)” value [3] is reported as “inactive”. The inhibition [4] was “inactive”, the Activity [5] was “inactive” and the MIC [6] was “inactive”. For the same compound, the “diameter of the inhibition zone (DIZ)” value [7] was “inactive”, the inhibition [8] was “inactive” and the Activity [9] was “inactive”. For the same compound, the inhibition [10] was “inactive”, the inhibition [11] was “inactive” and the inhibition [12] was “inactive”. The inhibition [13] was “inactive”, the inhibition [14] was “inactive” and the Activity [15] was “inactive”.

In the case of `Cc1cccc(C2C(Cl)C(=O)N2c2nnc(Cn3c(C)nc4ccccc43)s2)c1` (stereo not given), the “diameter of the inhibition zone (DIZ)” value [1] is reported as “inactive”, the inhibition [2] is reported as “inactive” and the “diameter of the inhibition zone (DIZ)” value [3] is reported as “inactive”. For the same compound, the inhibition [4] was “inactive”, the MIC [5] was “inactive” and the MIC [6] was “inactive”. The “diameter of the inhibition zone (DIZ)” value [7] was “inactive”, the inhibition [8] was “inactive” and the Activity [9] was “inactive”. For the same compound, the inhibition [10] was “inactive”, the inhibition [11] was “inactive” and the inhibition [12] was “inactive”. The inhibition [13] was “inactive”, the inhibition [14] was “inactive” and the inhibition [15] was “inactive”.

In the case of `Cc1nc2ccccc2n1Cc1nnc(/N=C/c2ccc(Cl)cc2)s1`, the zone of inhibition at 30 µg/mL [1] is reported as 10 mm, the inhibition [2] is reported as “inactive” and the zone of inhibition at 30 µg/mL [3] is reported as < 10 mm. For the same compound, the inhibition [4] was “inactive”, the MIC [5] was “inactive” and the MIC [6] was “inactive”. For the same compound, the zone of inhibition at 30 µg/mL [7] was 10 mm, the inhibition [8] was “inactive” and the Activity [9] was “inactive”. The inhibition [10] was “inactive”, the inhibition [11] was “inactive” and the inhibition [12] was “inactive”. The inhibition [13] was “inactive”, the inhibition [14] was “inactive” and the inhibition [15] was “inactive”.

In the case of `COc1ccccc1C1C(Cl)C(=O)N1c1nnc(Cn2c(C)nc3ccccc32)s1` (stereo not given), the zone of inhibition at 30 µg/mL [1] is reported as < 10 mm, the inhibition [2] is reported as “inactive” and the zone of inhibition at 30 µg/mL [3] is reported as < 10 mm. The inhibition [4] was “inactive”, the MIC [5] was “inactive” and the MIC [6] was “inactive”. For the same compound, the zone of inhibition at 30 µg/mL [7] was < 10 mm, the inhibition [8] was “inactive” and the Activity [9] was “inactive”. For the same compound, the inhibition [10] was “inactive”, the inhibition [11] was “inactive” and the inhibition [12] was “inactive”. For the same compound, the inhibition [13] was “inactive”, the inhibition [14] was “inactive” and the inhibition [15] was “inactive”.

With `COc1ccccc1/C=N/c1nnc(Cn2c(C)nc3ccccc32)s1` the zone of inhibition at 30 µg/mL [1] was 10 mm, the inhibition [2] was “inactive” and the zone of inhibition at 30 µg/mL [3] was 16 mm. For the same compound, the inhibition [4] was “inactive”, the MIC [5] was “inactive” and the MIC [6] was “inactive”. The zone of inhibition at 30 µg/mL [7] was 16 mm, the inhibition [8] was “inactive” and the Activity [9] was “inactive”. The inhibition [10] was “inactive”, the inhibition [11] was “inactive” and the inhibition [12] was “inactive”. For the same compound, the inhibition [13] was “inactive”, the inhibition [14] was “inactive” and the inhibition [15] was “inactive”.

In the case of `Cc1nc2ccccc2n1Cc1nnc(N2C(=O)C(Cl)C2c2ccc(Cl)cc2)s1` (stereo not given), the “diameter of the inhibition zone (DIZ)” value [1] is reported as “inactive”, the inhibition [2] is reported as “inactive” and the “diameter of the inhibition zone (DIZ)” value [3] is reported as “inactive”. For the same compound, the inhibition [4] was “inactive”, the MIC [5] was “inactive” and the MIC [6] was “inactive”. The “diameter of the inhibition zone (DIZ)” value [7] was “inactive”, the inhibition [8] was “inactive” and the Activity [9] was “inactive”. For the same compound, the inhibition [10] was “inactive”, the inhibition [11] was “inactive” and the inhibition [12] was “inactive”. The inhibition [13] was “inactive”, the inhibition [14] was “inactive” and the inhibition [15] was “inactive”.

Source: ChEMBL document CHEMBL1158335, “Synthesis and evaluation of some new benzimidazole derivatives as potential antimicrobial agents” (2009)
